{"source": "paper PMC9436332", "about": "(Proceedings of the National Academy of Sciences of the …, 2022)", "key": {"[1]": {"system": "quantified cysteines in the human proteome (22Rv1 cells)", "assay": "Cysteine-directed MS-ABPP", "type": "binding", "details": "20 µM, 3 h, in situ; 22Rv1 and Ramos", "procedure,_shortened": "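22Rv1 cells were plated at 15 million cells per 15-cm dish and treated the next day. Ramos cells were adjusted to 3 × 10⁶ cells/mL and rested 30 min before treatment. Cells got 20 μM test compound in situ for 3 h, then were washed in cold DPBS and frozen. Cells were probe-sonicated in cold PBS, and 2 mg/mL lysate was labelled with IA-DTB (10 mM DMSO stock) for 1 h at room temperature in the dark. Cysteines were quantified by LC-MS/MS/MS against DMSO.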"}, "[2]": {"system": "rat DRG neurons", "type": "cell-based", "details": "48 h"}, "[3]": {"system": "mouse DRG neurons", "assay": "Vacor-induced neurite degeneration in mouse DRG neurons", "type": "cell-based", "details": "for Degeneration Index (%): +50 μM Vacor alone"}, "[4]": {"system": "SARM1-C311A", "assay": "Gel-ABPP, in situ, SARM1-C311A mutant expressed in HEK293T cells", "type": "binding, human", "details": "20 µM, 1 h", "procedure,_shortened": "(§1)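 N-terminally FLAG-tagged human SARM1 (WT or C311A) was transiently expressed in HEK293T cells and treated 48 h post-transfection. Cells got either alkyne probe alone (20 μM, 1 h, in situ) or 3 h compound pretreatment followed by probe. Lysates (ice-cold DPBS with protease inhibitors, 1.0 mg/mL) underwent 1 h CuAAC with rhodamine-azide/TCEP/TBTA/CuSO₄. Analysis was SDS-PAGE in-gel fluorescence with background-subtracted band intensities; IC₅₀ by four-parameter fit; three independent experiments.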"}, "[5]": {"system": "WT-SARM1", "assay": "Gel-ABPP, in vitro treatment, WT-SARM1 recombinantly expressed in HEK293T cells", "type": "binding, human", "details": "1 h; for effect of metabolite on MY-13B engagement of SARM1: 0.125-1 mM, MY-13B 20 µM"}, "[6]": {"system": "mouse SARM1", "assay": "Gel-ABPP, in situ, mouse SARM1 recombinantly expressed in HEK293T cells", "type": "binding", "details": "20 µM, 1 h, compared with human SARM1"}, "[7]": {"system": "WT-SARM1", "assay": "Gel-ABPP, in situ, WT-SARM1 recombinantly expressed in HEK293T cells", "type": "binding, human", "details": "1 h", "procedure,_shortened": "as §1"}, "[8]": {"system": "SARM1", "details": "cited from earlier work"}, "[9]": {"molecular_target": "T1, endogenous SARM1 (Homo sapiens, UniProt Q6SZW1)", "T1 sequence (Q6SZW1 28-724)": "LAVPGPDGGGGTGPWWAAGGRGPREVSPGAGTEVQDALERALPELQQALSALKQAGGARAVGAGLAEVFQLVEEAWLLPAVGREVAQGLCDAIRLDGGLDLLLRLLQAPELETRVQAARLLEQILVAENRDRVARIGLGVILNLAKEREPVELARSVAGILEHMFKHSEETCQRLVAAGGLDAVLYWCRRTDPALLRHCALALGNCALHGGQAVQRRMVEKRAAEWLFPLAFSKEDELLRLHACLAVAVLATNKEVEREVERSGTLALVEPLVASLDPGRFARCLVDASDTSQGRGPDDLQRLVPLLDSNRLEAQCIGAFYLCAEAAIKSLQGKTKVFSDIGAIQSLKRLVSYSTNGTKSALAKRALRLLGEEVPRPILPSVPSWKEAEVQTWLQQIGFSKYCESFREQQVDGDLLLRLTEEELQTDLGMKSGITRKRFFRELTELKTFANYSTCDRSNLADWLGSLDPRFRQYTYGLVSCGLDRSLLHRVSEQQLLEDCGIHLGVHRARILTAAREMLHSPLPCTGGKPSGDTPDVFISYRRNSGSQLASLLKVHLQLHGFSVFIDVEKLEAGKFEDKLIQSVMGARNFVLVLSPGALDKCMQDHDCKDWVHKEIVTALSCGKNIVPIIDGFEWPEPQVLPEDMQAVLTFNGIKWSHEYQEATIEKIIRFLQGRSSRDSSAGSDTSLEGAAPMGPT", "type": "cell-based", "details": "SH-SY5Y cells, vacor 50 µM, 0-8 h", "procedure,_shortened": "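SH-SY5Y cells were pretreated in situ with compound for 3 h (0.1% DMSO), then given 50 μM vacor for 4 h. Pellets were resuspended in DPBS and quenched with cold methanol:acetonitrile (1:1) containing 100 pmol 8-Br-cADPR internal standard. Extraction used three freeze/sonication cycles, −20 °C for 1 h, centrifugation, drying and resuspension. cADPR was measured by LC-MS/MS, normalized to total protein; mean ± SEM of three independent experiments.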"}}, "note": "“Also recorded” adds a separate entry of the source.", "data": [{"smiles": "C=CC(=O)N1[C@@H](c2ccc3c(c2)OCO3)c2[nH]c3ccccc3c2C[C@H]1C(=O)NC", "note": "[MY-9A]", "values": [{"measurement": "off-target cysteines also engaged by the SARM1-inactive enantiomers", "setting": "[1]", "result": "DCTN4_C258, KEAP1_C151, PTGES2_C110, and UBR1_C1603"}, {"measurement": "prevention of vincristine-induced neurite degeneration", "setting": "[2]; 40 nM vincristine", "result": "weak activity"}, {"measurement": "blockade of vacor-induced neurite degeneration", "setting": "[3]; 1–20 µM, vacor 50 µM, over 48 h", "result": "ineffective"}]}, {"smiles": "C#CCNC(=O)[C@@H]1Cc2c([nH]c3ccccc23)[C@H](c2ccc3c(c2)OCO3)N1C(=O)C=C", "note": "[MY-13A]", "values": [{"measurement": "reactivity of alkyne probe with SARM1-C311A (gel-ABPP)", "setting": "[4]", "result": "very low reactivity"}]}, {"smiles": "C#CCNC(=O)[C@H]1Cc2c([nH]c3ccccc23)[C@@H](c2ccc3c(c2)OCO3)N1C(=O)C=C", "note": "[MY-13B]", "values": [{"measurement": "reactivity of alkyne probe with SARM1-C311A (gel-ABPP)", "setting": "[4]", "result": "very low reactivity"}, {"measurement": "reactivity of alkyne probe with SARM1 in vitro", "setting": "[5]; 20 µM", "result": "stereoselective reactivity; also recorded: maintained stereoselective engagement"}, {"measurement": "labeling of recombinant mouse SARM1 by alkyne probe", "setting": "[6]", "result": "lower extent of labeling"}, {"measurement": "reactivity of alkyne probe with WT-SARM1 (gel-ABPP)", "setting": "[7]; 20 µM", "result": "reacted strongly"}]}, {"smiles": "NC(=O)c1ccc[n+]([C@@H]2O[C@H](COP(=O)([O-])OP(=O)(O)OC[C@H]3O[C@@H](n4cnc5c(N)ncnc54)[C@H](O)[C@@H]3O)[C@@H](O)[C@H]2O)c1", "note": "[NAD^+, nicotinamide adenine dinucleotide, reference compound]", "values": [{"measurement": "effect of metabolite on MY-13B engagement of SARM1", "setting": "[5]", "result": "neither metabolite affected MY-13B engagement"}]}, {"smiles": "NC(=O)c1ccc[n+]([C@@H]2O[C@H](COP(=O)([O-])O)[C@@H](O)[C@H]2O)c1", "note": "[NMN, nicotinamide mononucleotide, reference compound]", "values": [{"measurement": "effect of metabolite on MY-13B engagement of SARM1", "setting": "[5]", "result": "neither metabolite affected MY-13B engagement"}]}, {"smiles": "COC(=O)c1c(C)nc(C)c(C(=O)OCC(C)C)c1-c1ccccc1N=O", "note": "[dHNN, dehydronitrosonisoldipine, reference compound]", "values": [{"measurement": "effect of C311 mutagenesis on inhibitory activity", "setting": "[8]", "result": "only modestly impaired (∼twofold)"}, {"measurement": "engagement of SARM1_C311 (effect on MY-13B reactivity)", "setting": "[7]; 5–50 µM, 3 h pretreatment, MY-13B 20 µM", "result": "did not observe substantial alterations in MY-13B reactivity"}]}, {"smiles": "O=C(NCc1cccnc1)Nc1ccc([N+](=O)[O-])cc1", "note": "[vacor]", "values": [{"measurement": "induction of cADPR production", "setting": "[9]", "result": "robust, time-dependent production of cADPR"}, {"measurement": "Degeneration Index (%)", "setting": "[3]; 8 h", "result": "~60", "unit": "%"}, {"measurement": "Degeneration Index (%)", "setting": "[3]; 24 h", "result": "full degeneration"}]}, {"smiles": "CC[C@]1(O)C[C@H]2CN(CCc3c([nH]c4ccccc34)[C@@](C(=O)OC)(c3cc4c(cc3OC)N(C=O)[C@H]3[C@@](O)(C(=O)OC)[C@H](OC(C)=O)[C@]5(CC)C=CCN6CC[C@]43[C@@H]65)C2)C1", "note": "[vincristine, reference compound]", "values": [{"measurement": "induction of neurite degeneration", "setting": "[2]; vincristine 40 nM", "result": "robust neurite degeneration"}]}]}
